Screening results deposited in PubChem BioAssay by several laboratories.
This is a sample that favours compounds with a hit; in the whole collection about 2.6% have one here.
SENP8 block-1 = SENP8 protease inhibitors, primary screen, biochemical, luminescence; 330,000 tested, 1.2% active; AID 2540, 2010; purified SENP8, Z-RLRGG-aminoluciferin cleavage; inhibition, % at 10 µM; in the data active = inhibition above about 50%
Platelet DG rel = inhibitors of platelet dense granule secretion, primary screen, cell-based, MLPCN, human platelets; human platelet-rich plasma, SFLLRN dense granule ATP release, luminescence; inhibition, %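 (compounds screened at 7.5 µM in platelet-rich plasma)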; 300,000 tested, 0.22% active;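 active = mean replicate score, as percent of positive control, at or above 50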
SENP6 inh = SENP6 protease inhibitors, primary screen, biochemical, luminescence, uHTS. Sentrin-specific protease 6 (Homo sapiens), Q9GZR1. Recombinant SENP6 catalytic domain, aminoluciferin luminescence. inhibition, % at 10 µM. 330,000 tested, 1.8% active;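 active = inhibition above about 50% at the single tested dose, limit read from the data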;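 also: plate controls were DMSO wells with enzyme for no effect and DMSO wells lacking enzyme for full effect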
SENP8 block-2 = human SENP8 protease inhibitors, primary screen, biochemical, fluorescence, Nedd8 protein substrate, uHTS. recombinant SENP8. inhibition, % at 20 µM. 360,000 tested, 0.64% active. AID 602440, 2012; in the data active = inhibition mostly above about 40%, no sharp cut-off; inactive = mostly below about 27%
SENP7 block = SENP7 protease inhibitors, primary screen, biochemical, luminescence, uHTS; Sentrin-specific protease 7 (Homo sapiens), Q9BQF6; recombinant SENP7, Z-RLRGG-aminoluciferin luminescence, 40 min; inhibition, % at 5 µM; 330,000 tested, 1.5% active; AID 434973, 2010;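 active = inhibition above about 50% at the single test dose, limit read from the data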;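 also: plate controls were DMSO with enzyme for no effect and no enzyme buffer wells for full effect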
Target sequence (Q9BQF6 706-1050 limits assumed): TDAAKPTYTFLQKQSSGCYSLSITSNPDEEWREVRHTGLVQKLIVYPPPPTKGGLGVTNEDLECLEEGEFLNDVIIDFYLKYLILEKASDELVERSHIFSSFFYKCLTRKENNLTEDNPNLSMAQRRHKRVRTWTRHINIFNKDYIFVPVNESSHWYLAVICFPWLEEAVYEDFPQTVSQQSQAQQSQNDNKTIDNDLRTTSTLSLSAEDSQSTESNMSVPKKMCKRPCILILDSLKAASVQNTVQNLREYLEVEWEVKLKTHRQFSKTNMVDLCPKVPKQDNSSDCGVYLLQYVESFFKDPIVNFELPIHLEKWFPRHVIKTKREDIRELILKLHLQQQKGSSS
SENP1 FRET inh = human SENP1 catalytic domain inhibitors, primary screen, biochemical, FRET, uHTS; recombinant SENP1 catalytic domain, CyPet-SUMO1-YPet FRET cleavage; 360,000 tested, 0.21% active; inhibition, % at 10 µM; Sentrin-specific protease 1 (Homo sapiens), Q9P0U3;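 active = inhibition at least 30% at 10 µM, raw YFP signal under a set limit, fluorescence ratio 0.5 to 1.5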;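 also: 0% = enzyme with DMSO and 100% = no enzyme wells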
Target sequence (Q9P0U3 419-644 limits assumed): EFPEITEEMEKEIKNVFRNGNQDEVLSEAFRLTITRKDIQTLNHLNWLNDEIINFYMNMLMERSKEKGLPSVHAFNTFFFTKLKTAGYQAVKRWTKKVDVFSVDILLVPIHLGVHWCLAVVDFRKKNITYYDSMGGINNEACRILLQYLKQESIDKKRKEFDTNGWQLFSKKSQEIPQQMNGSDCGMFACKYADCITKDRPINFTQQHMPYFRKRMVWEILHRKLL
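Material: hSENP1 catalytic domain, recombinant; medium: Tris pH 8 with BME, BSA, NP40 and catalase; compound: single concentration of 10 µM compound, 0.5% DMSO final; technique: FRET read of cyan and yellow fluorescence; timing: 50 min enzyme reaction, room temperature, light-protected; reagent: SFCypet-SUMO1-SFYpet substrate at 25 nM; control set: no-enzyme low, enzyme-DMSO high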
SENP8 confirm = SENP8 protease inhibitors, retest, confirmation, biochemical, luminescence, single concentration; shares compounds with SENP7 block; Recombinant SENP8, Z-RLRGG-aminoluciferin luminescence, 60 min; inhibition, % at 12.5 µM; 6,200 tested, 40% active; AID 488912, 2010;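 active = mean inhibition across replicates above about 50%, limit read from the data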
SENP6 conf = SENP6 protease inhibitors, confirmation, biochemical, luminescence, single concentration | recombinant SENP6, Z-RLRGG-aminoluciferin luminescence | AID 488915, 2010 | inhibition, % at 12.5 µM | shares compounds with SENP7 block | 6,200 tested, 58% active
SENP7 conf = SENP7 protease inhibitors, retest, confirmation, biochemical, luminescence, single concentration; AID 488917, 2010; shares compounds with SENP7 block; recombinant SENP7, Z-RLRGG-aminoluciferin luminescence, 40 min; 6,200 tested, 69% active; inhibition, % at 12.5 µM
Casp3 select = caspase-3 protease inhibitors, confirmation, selectivity assay for SENP inhibitor project, biochemical, single concentration. shares compounds with SENP7 block. purified caspase-3, Z-DEVD-aminoluciferin luminescence, 60 min. inhibition, % at 12.5 µM. 6,200 tested, 60% active;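 active = mean inhibition above about 50%, limit read from the data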;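 also: plate controls were enzyme with DMSO for no effect and wells without caspase-3 for full effect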
Luc interf = counter-screen for SENP inhibitors: luminescence interference | AID 488919 | Pre-incubated SENP8/Z-RLRGG-aminoluciferin, luciferase luminescence interference | shares compounds with SENP7 block | 6,200 tested, 39% active | inhibition, % at 12.5 µM;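 active = mean inhibition above about 50% when retested at one dose, limit read from the data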;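 also: plate controls were DMSO wells with completed reaction for no effect and substrate without enzyme for full effect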
Active calls of the source: *; / = not tested or not shown.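 The calls were made as follows, unless noted: active = mean inhibition above about 50% in the one-dose retest (limit read from the data); inactive = the rest.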

SMILES | SENP8 block-1 | Platelet DG rel | SENP6 inh | SENP8 block-2 | SENP7 block | SENP1 FRET inh | SENP8 confirm | SENP6 conf | SENP7 conf | Casp3 select | Luc interf
CCC(C)Nc1nc(OC(C(F)(F)F)C(F)(F)F)nc(OC(C(F)(F)F)C(F)(F)F)n1 (centres undefined) | 0 | 11 | -2 | 28 | 8 | 3 | / | / | / | / | /
COc1cccc(OCc2cc(C(=O)N(C)CCOc3ccc(C)cc3)no2)c1 | 1 | 3 | 18 | 0 | 18 | 1 | / | / | / | / | /
O=C(Nc1ccncc1)Nc1ccc(F)c(Cl)c1 | -18 | 10 | -14 | 11 | -6 | 0 | / | / | / | / | /
COc1cccc(-c2nc(=S)c3c(o2)CCCC3)c1 | 34 | -6 | 65* | 10 | 0 | 1 | 38 | 21 | 60* | 28 | 25
CCCC[n+]1ccn(C2=C([O-])c3ccccc3C(=O)/C2=N\S(=O)(=O)c2ccc(Cl)cc2)c1 | 26 | -15 | 57* | 48* | 30 | 1 | 16 | 50* | 0 | -2 | -4
Cc1ccc(-n2nnc(-c3nccn3C)n2)cc1 | 86* | -8 | 84* | -10 | 87* | 1 | 90* | 90* | 100* | 97* | 90*
O=C(Nc1ccc2c(c1)OCO2)c1ccc(Br)s1 | 60* | 13 | 74* | 12 | 78* | -11 | 72* | 67* | 92* | 65* | 71*
CCOC(=O)CC(=O)CSc1nc2ccc(C)cc2cc1C#N | 0 | / | 13 | -50 | -10 | -28 | / | / | / | / | /
O=[N+]([O-])c1ccc2nc(-c3ccccc3)[nH]c2c1 | 79* | 10 | 82* | 16 | 85* | 2 | 6 | 81* | 95* | 83* | 82*
CCOC(=O)c1ccc(Nc2cc(C)nc(-c3ccccc3)n2)cc1 | -13 | 14 | -6 | -172 | 2 | 0 | / | / | / | / | /
CN(c1ccc(C(=O)Nc2ccc3c(c2)OCCO3)cc1)S(C)(=O)=O | 36 | 21 | 57* | 10 | -13 | 1 | 59* | 57* | 85* | 82* | 65*
COc1cc(/C=C(/C#N)c2nc3ccccc3[nH]2)ccc1OC(=O)c1ccco1 | 78* | 16 | 84* | -296 | 70* | -18 | 52* | 70* | 99* | 84* | 37
NS(=O)(=O)c1ccc(N/N=C2/CCCCC2C2CCCCC2)c([N+](=O)[O-])c1 (centres undefined) | -9 | -6 | -26 | 33 | 3 | 4 | / | / | / | / | /
Cc1ccc(C2=NNC(C(O)C(O)C(O)C(C)O)S2)cc1 (centres undefined) | 2 | -2 | 6 | -124 | -1 | 1 | / | / | / | / | /
O=C(O)c1ccc(N/N=C/c2ccnc3ccccc23)cc1 | 82* | 15 | 91* | 11 | 92* | -39 | 77* | 90* | 92* | 69* | 10
Cc1ccc(C)c(NC(=O)c2cc3ccccc3o2)c1 | 26 | 5 | 40 | 11 | 53* | 1 | 52* | 49 | 78* | 58* | 31
CCn1cc(/C=C/C(=O)Nc2ccc(C)cc2Br)cn1 | -4 | 5 | -22 | 14 | -10 | 1 | / | / | / | / | /
N#C/C(=C/c1ccc(N2CCOCC2)c([N+](=O)[O-])c1)C(N)=O | -7 | 29 | -2 | 14 | 90* | 2 | 21 | 8 | 5 | 4 | 2
CC1CCCN(C(=S)SCC(=O)O)C1 (centres undefined) | -3 | -3 | -3 | 8 | 3 | 3 | / | / | / | / | /
CC(C)c1ccc(C(=O)N(c2ccccn2)C(C)c2ccco2)cc1 (centres undefined) | 4 | -5 | -9 | 10 | -7 | 2 | / | / | / | / | /
O=C(OCc1cc(=O)n2ccsc2n1)c1ccc(O)cc1O | 47 | / | 64* | -78 | 39 | 2 | 55* | 49 | 79* | 76* | 61*
O=c1[nH]nc(-c2ccc(F)cc2)cc1-c1ccccc1 | / | 3 | / | -171 | / | 2 | / | / | / | / | /
COc1ccc(/C=N/N=C2/NC(=O)CC(C(=O)O)S2)cc1 (centres undefined) | 1 | -4 | 15 | 18 | 5 | 3 | / | / | / | / | /
O=CNn1cnc2c(oc3nc(-c4ccccc4)cc(-c4ccco4)c32)c1=O | -6 | -3 | -12 | -407 | 4 | 2 | / | / | / | / | /
CSC1=NSC2=NC(=O)/C(=C\c3cccs3)C(=N)N12 | / | 8 | / | 17 | / | -4 | / | / | / | / | /
SMILES | SENP8 block-1 | Platelet DG rel | SENP6 inh | SENP8 block-2 | SENP7 block | SENP1 FRET inh | SENP8 confirm | SENP6 conf | SENP7 conf | Casp3 select | Luc interf
CN(N=Nc1ccc([N+](=O)[O-])cc1)c1ccccc1 | 8 | 1 | 60* | 34 | 60* | 5 | 7 | 9 | 23 | 25 | 6
CC(C)NC(=O)N(C)C[C@H]1Oc2ccc(NC(=O)C3CCCCC3)cc2C(=O)N([C@H](C)CO)C[C@@H]1C | -14 | / | -9 | 14 | -12 | 0 | / | / | / | / | /
O=C(Nc1cccc(C(=O)O)c1)Nc1cccc2ccccc12 | 9 | -9 | 27 | -53 | 3 | 4 | / | / | / | / | /
O=C(Nc1ccon1)c1ccc(Cl)s1 | 0 | 1 | -2 | 9 | 0 | 0 | / | / | / | / | /
COc1cc(OC)c2c(c1)C(=O)c1cc(OC)cc(OC)c1C2=O | 1 | -3 | -14 | 57* | 3 | 11 | / | / | / | / | /
CCOC(=O)Cc1csc(NC(=O)c2c(C)noc2C)n1 | -1 | 1 | -5 | -10 | -1 | 26 | / | / | / | / | /
Cc1ccc(C(=O)Nc2ccc3c(c2)CCC3)cc1 | 81* | -14 | 88* | 10 | 91* | 0 | 88* | 89* | 98* | 87* | 86*
